This is an account of results in ChEMBL document CHEMBL1122168, “Species- or isozyme-specific enzyme inhibitors. 6. Synthesis and evaluation of two-substrate condensation products as inhibitors of hexokinases and thymidine kinases” (J Med Chem, 1982).

The test system of series [1] is Saccharomyces cerevisiae.
The target in series [2] is T1, Hexokinase-2 (Rattus norvegicus, UniProt P27881).
T1 sequence (P27881 whole entry): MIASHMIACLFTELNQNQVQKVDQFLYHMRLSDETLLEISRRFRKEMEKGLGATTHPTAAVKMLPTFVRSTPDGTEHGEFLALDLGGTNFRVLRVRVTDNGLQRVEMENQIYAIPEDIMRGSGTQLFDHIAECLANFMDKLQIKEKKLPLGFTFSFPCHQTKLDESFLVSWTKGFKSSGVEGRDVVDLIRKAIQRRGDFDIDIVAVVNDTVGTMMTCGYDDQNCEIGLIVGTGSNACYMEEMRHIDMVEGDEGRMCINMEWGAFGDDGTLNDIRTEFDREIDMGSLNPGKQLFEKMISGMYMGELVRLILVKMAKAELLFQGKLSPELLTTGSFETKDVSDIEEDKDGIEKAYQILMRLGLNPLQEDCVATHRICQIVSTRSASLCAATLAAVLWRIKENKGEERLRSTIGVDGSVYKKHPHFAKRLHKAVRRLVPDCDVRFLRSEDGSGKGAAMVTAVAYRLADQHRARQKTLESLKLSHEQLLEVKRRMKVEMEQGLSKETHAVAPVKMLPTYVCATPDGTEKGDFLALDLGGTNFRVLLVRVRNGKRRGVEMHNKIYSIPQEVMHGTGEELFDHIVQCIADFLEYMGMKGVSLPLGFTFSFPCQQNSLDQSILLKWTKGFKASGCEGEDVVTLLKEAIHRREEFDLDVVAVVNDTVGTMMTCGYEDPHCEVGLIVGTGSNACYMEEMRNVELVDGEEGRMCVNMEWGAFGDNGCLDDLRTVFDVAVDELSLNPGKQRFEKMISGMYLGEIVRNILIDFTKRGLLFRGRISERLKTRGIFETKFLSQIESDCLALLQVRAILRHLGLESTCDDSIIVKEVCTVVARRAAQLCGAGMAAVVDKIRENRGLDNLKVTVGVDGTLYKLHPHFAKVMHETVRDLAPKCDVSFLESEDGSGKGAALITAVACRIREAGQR
Put plainly: Evaluated for the inhibition constant Ki against Hexokinase, type II. An outline of the steps: (§1)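 Yeast HK or rat HK II (isoelectric focusing, dialysed with 0.5 mM DTT). PK/LDH-coupled assay in 0.05 M Tris-HCl pH 7.6 with 6.6 mM MgCl2, 10 mM glucose, 0.45 mM NADH, 0.55 mM PEP, 20 mM KCl. NADH loss followed at 340 nm, 22 °C. Variable MgATP at 0.6–4.0 × KM. Inhibitors given as equimolar Mg complexes.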

The target of series [3] is T2, Hexokinase-1 (Rattus norvegicus) (UniProt P05708).
T2 sequence (whole entry): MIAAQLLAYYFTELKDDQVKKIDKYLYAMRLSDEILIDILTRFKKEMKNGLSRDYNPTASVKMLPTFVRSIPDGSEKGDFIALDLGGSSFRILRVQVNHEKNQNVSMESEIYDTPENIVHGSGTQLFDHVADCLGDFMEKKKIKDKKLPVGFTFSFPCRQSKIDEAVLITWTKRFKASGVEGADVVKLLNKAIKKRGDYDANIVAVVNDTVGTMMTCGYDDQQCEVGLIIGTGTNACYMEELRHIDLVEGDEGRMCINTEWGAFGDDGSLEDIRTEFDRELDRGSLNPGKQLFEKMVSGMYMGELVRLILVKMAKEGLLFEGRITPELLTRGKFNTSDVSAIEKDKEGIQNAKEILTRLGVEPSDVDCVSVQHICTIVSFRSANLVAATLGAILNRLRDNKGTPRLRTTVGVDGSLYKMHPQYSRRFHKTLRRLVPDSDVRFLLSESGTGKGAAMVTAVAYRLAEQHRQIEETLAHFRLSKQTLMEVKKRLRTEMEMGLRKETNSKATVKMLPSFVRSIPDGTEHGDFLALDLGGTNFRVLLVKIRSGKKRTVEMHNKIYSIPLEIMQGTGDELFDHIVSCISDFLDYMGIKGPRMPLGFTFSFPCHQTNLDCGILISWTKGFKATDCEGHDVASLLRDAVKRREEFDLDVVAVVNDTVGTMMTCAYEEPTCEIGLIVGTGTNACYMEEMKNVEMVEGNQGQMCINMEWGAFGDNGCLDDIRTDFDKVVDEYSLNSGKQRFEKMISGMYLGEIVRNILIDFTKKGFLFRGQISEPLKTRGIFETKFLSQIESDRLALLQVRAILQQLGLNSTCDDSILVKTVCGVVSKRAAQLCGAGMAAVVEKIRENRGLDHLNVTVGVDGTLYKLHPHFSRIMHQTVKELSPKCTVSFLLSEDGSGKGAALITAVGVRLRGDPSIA
Kind of series: Evaluated for the inhibition of Hexokinase, type I -catalyzed reactionsI at 0.6 mM concentration. An outline of the steps: (§2)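 Rat HK I, II or III from isoelectric focusing, dialysed with 0.5 mM DTT. PK/LDH-coupled assay in 0.05 M Tris-HCl pH 7.6 with 6.6 mM MgCl2, 10 mM α-D-glucose, 0.45 mM NADH, 0.55 mM PEP and 20 mM KCl. Reactions started with enzyme; rates read from 340 nm absorbance change at 22 °C.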

In series [4] the target is T3, Hexokinase-2 (Rattus norvegicus) (UniProt P27881).
T3 sequence (whole entry): T1 sequence (P27881 whole entry)
Put plainly: Evaluated for the inhibition of Hexokinase, type II catalyzed reactions at 0.6 mM concentration. An outline of the steps:
as §2

The target in series [5] is T3, Hexokinase-2 (Rattus norvegicus). Put plainly: Evaluated for the inhibition of Hexokinase, type II catalyzed reactionsI at 0.3 mM concentration. An outline of the steps:
as §2

A short description of series [6]: Evaluated for the inhibition constant Ki against hexokinase in yeast. Further details: species or system Saccharomyces cerevisiae. The method, boiled down: as §1
Series [7] has as its target T4, Hexokinase-3 (Rattus norvegicus) (UniProt P27926).
T4 sequence (whole entry): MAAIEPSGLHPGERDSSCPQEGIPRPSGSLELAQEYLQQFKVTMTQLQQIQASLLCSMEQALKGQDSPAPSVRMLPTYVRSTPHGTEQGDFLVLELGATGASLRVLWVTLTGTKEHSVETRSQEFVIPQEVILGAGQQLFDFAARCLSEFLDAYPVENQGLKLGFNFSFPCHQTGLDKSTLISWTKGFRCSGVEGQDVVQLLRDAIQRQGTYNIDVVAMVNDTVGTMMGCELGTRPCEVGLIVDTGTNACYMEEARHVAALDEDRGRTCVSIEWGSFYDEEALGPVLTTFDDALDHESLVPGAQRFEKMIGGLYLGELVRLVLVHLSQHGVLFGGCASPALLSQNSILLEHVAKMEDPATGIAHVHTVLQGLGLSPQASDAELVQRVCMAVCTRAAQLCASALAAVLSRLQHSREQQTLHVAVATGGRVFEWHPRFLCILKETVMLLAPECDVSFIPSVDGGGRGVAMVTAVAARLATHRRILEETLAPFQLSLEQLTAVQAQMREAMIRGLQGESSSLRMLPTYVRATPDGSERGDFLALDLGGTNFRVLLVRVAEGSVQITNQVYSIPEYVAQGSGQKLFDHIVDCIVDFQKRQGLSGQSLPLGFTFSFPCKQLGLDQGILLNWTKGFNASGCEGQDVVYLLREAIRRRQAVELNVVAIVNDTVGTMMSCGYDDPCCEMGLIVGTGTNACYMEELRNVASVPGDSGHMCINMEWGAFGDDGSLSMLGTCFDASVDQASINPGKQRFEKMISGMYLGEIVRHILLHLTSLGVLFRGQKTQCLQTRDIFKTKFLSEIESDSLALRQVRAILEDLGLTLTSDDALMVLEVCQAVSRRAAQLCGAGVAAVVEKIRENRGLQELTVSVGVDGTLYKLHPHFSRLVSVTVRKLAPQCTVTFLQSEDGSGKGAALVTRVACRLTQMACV
Put plainly: Evaluated for the inhibition of Hexokinase type III catalyzed reactions at 0.3 mM concentration. The method, boiled down:
as §2

The target in series [8] is T4, Hexokinase-3 (Rattus norvegicus). Kind of series: Evaluated for the inhibition of Hexokinase type III catalyzed reactions at 0.6 mM concentration. The method, boiled down: as §2
For series [9], the target named is T2, Hexokinase-1 (Rattus norvegicus). Put plainly: Evaluated for the inhibition of Hexokinase, type I -catalyzed reactions at 0.3 mM concentration. The method, boiled down:
as §2

Series [10] concerns the target T3, Hexokinase-2 (Rattus norvegicus). Put plainly: Evaluated for the inhibition of Hexokinase, type II catalyzed reactions at 0.3 mM concentration. The method, boiled down:
as §2

Series [11] deals with T2, Hexokinase-1 (Rattus norvegicus). Kind of series: Evaluated for the inhibition of Hexokinase, type I -catalyzed reactions at 0.6 mM concentration. The method, boiled down:
as §2

Substrate in series [12]: Cc1cn([C@H]2C[C@H](O)[C@@H](CO)O2)c(=O)[nH]c1=O
Substrate in series [13]: Nc1ncnc2c1ncn2[C@@H]1O[C@H](COP(=O)(O)OP(=O)(O)OP(=O)(O)O)[C@@H](O)[C@H]1O
Substrate in series [14]: Cc1cn([C@H]2C[C@H](O)[C@@H](CO)O2)c(=O)[nH]c1=O
This is another data set of the same source.

Substrate in series [15]: Nc1ncnc2c1ncn2[C@@H]1O[C@H](COP(=O)(O)OP(=O)(O)OP(=O)(O)O)[C@@H](O)[C@H]1O
This is another data set of the same source.

Substrate in series [16]: Nc1ncnc2c1ncn2[C@@H]1O[C@H](COP(=O)(O)OP(=O)(O)OP(=O)(O)O)[C@@H](O)[C@H]1O
This is another data set of the same source.

The term Km denotes the concentration of substrate that gives half-maximal velocity. For the molecule `Nc1ncnc2c1ncn2[C@@H]1O[C@H](COP(=O)(O)OP(=O)(O)OP(=O)(O)O)[C@@H](O)[C@H]1O`, the Michaelis constant (Km) in series [1] came out at 210 µM.
For orientation: Ki means the dissociation constant of the complex between target and ligand, obtained from inhibition or displacement. Higher therefore signals a looser hold on the target. For orientation: inhibition means the relative decrease from the control value, in per cent. `Nc1ncnc2c1ncn2C1O[C@H](COP(=O)(O)OP(=O)(O)OP(=O)(O)OC[C@@H]2O[C@@H](O)[C@@H](O)[C@H](O)[C@H]2O)[C@@H](O)[C@H]1O` (stereo partly specified): the Ki in [2] worked out at 2200 µM; in [6], 1400 µM. In addition, the inhibition was 5.6% in series [3]; 10.1% in series [4]; 4.4% in [5]; 3.1% in series [7]; 6.2% in series [8]; 9.3% in [9].
`Nc1ncnc2c1ncn2C1O[C@H](COP(=O)(O)OP(=O)(O)OP(=O)(O)OP(=O)(O)OC[C@@H]2O[C@@H](O)[C@@H](O)[C@H](O)[C@H]2O)[C@@H](O)[C@H]1O` (stereo partly specified): the inhibition is 28% in [10]; 30% in [4]; 6.5% in [7]; 8.7% in [8]; 8% in series [11]; 4.7% in [9]. This molecule also gave a Ki in [6] of 3500 µM.

B1: Thymidine kinase, cytosolic (Rattus norvegicus), P27158 (protein)
chain: MSYINLPTVLPISPSKTRGQIQVILGPMFSGKSTELMRRVRRFQIAQYKCLVIKYAKDTRYSNSFSTHDRNTMDALPACMLKDVAQEALGVAVIGIDEGQFFPDIVDFCETMANTGKTVIV
As for B1, the Michaelis constant (Km) came out at 8 µM in series [12], 190 µM in [13], 1.6 µM in series [14] and 180 µM in [15].

B2: Hexokinase-2 (Rattus norvegicus), P27881 (protein)
chain: T1 sequence (P27881 whole entry)
For B2, the Km in [16] was found to be 710 µM.
